ChEMBL document CHEMBL1240329, “Identification and mechanistic characterization of low-molecular-weight inhibitors for HuR” (Nat Chem Biol, 2007)
Values belong to the molecule of their own block, whether it stands above or below them. Calls of active or inactive are those of the source. No cut-off for these calls is given here.

Columns and labels:
[1] = system: Monocyte; assay: Inhibition of IL-6 gene expression in LPS/INF-gamma-stimulated human primary monocytes up to 30 uM by RT-PCR analysis; format: functional
[2] = system: Monocyte; assay: Inhibition of COX-2 expression in LPS/INF-gamma-stimulated human primary monocytes up to 30 uM by ELISA; format: functional
[3] = system: Monocyte; assay: Inhibition of IL1-beta gene expression in LPS/INF-gamma-stimulated human primary monocytes up to 30 uM by RT-PCR analysis; format: functional
[4] = Cytotoxicity against human PBMC assessed as cell viability at 50 uM after 48 hrs relative control; format: cell-based; conditions: read-out: Activity
Method in brief: (§1)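 Freshly isolated human PBMCs activated with soluble anti-CD3 plus anti-CD28 and exposed to compound for 48 h. Viability expressed as percent of DMSO control.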

[5] = system: Monocyte; assay: Inhibition of IL1-beta expression in LPS/INF-gamma-stimulated human primary monocytes by ELISA; format: functional
[6] = system: Monocyte; assay: Inhibition of COX-2 gene expression in LPS/INF-gamma-stimulated human primary monocytes up to 30 uM by RT-PCR analysis; format: functional
[7] = system: PBMC; assay: Inhibition of HuR in anti-CD3 and anti-CD28-stimulated human PBMC assessed as reduction of cytoplasmic protein level after 48 hrs by confocal microscopy; format: functional, cell-based
[8] = system: Monocyte; assay: Inhibition of IL-6 expression in LPS/INF-gamma-stimulated human primary monocytes up to 30 uM by ELISA; format: functional
[9] = system: Monocyte; assay: Inhibition of IL1-beta expression in LPS/INF-gamma-stimulated human primary monocytes up to 30 uM by ELISA; format: functional
[10] = system: Monocyte; assay: Inhibition of IL-6 gene expression in LPS/INF-gamma-stimulated human primary monocytes by RT-PCR analysis
[11] = target: T1, ELAV-like protein 1 (Homo sapiens, UniProt Q15717); assay: Inhibition of recombinant HuR RRM1/RRM2 domain assessed as protein dimerization with TMR-labeled A/U-rich element of IL-2 by confocal fluctuation spectroscopy
T1 sequence (Q15717 whole entry, the tested form may be a part): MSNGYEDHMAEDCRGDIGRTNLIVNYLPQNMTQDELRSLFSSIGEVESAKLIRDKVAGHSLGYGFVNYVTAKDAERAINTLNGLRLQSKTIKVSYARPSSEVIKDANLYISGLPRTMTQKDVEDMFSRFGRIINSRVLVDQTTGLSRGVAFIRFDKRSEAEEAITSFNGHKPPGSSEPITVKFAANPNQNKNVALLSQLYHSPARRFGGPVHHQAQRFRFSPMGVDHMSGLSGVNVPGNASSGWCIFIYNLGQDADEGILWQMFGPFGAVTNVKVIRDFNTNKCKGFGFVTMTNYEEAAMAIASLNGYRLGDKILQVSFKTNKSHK

[12] = target: T1, ELAV-like protein 1; assay: Binding affinity recombinant HuR RRM1/RRM2 domain by confocal fluctuation spectroscopy
Method in brief: (§2)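 Binding followed as fluorescence anisotropy by 2D-FIDA, converted to fraction bound. Inhibition curves simulated from the fitted HuR–RNA Kd, with actual RNA, HuR and compound levels as boundary conditions. Ten measurements averaged; at least three independent experiments.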

[13] = system: Monocyte; assay: Inhibition of IL-6 expression in LPS/INF-gamma-stimulated human primary monocytes by ELISA; format: functional
[14] = target: T1, ELAV-like protein 1; assay: Inhibition of recombinant HuR RRM1/RRM2 domain assessed as protein interaction with TMR-labeled A/U-rich element of TNFalpha by confocal fluctuation spectroscopy; method in brief: as §2
[15] = system: Monocyte; assay: Inhibition of COX-2 expression in LPS/INF-gamma-stimulated human primary monocytes by ELISA; format: functional
[16] = target: T1, ELAV-like protein 1; assay: Inhibition of recombinant HuR RRM1/RRM2 domain assessed as protein interaction with TMR-labeled A/U-rich element of IL-2 by confocal fluctuation spectroscopy; method in brief: as §2
[17] = target: Myosin light chain kinase, smooth muscle (Homo sapiens, UniProt Q15746); assay: Inhibition of MYLK
Myosin light chain kinase, smooth muscle, sequence (Q15746 whole entry): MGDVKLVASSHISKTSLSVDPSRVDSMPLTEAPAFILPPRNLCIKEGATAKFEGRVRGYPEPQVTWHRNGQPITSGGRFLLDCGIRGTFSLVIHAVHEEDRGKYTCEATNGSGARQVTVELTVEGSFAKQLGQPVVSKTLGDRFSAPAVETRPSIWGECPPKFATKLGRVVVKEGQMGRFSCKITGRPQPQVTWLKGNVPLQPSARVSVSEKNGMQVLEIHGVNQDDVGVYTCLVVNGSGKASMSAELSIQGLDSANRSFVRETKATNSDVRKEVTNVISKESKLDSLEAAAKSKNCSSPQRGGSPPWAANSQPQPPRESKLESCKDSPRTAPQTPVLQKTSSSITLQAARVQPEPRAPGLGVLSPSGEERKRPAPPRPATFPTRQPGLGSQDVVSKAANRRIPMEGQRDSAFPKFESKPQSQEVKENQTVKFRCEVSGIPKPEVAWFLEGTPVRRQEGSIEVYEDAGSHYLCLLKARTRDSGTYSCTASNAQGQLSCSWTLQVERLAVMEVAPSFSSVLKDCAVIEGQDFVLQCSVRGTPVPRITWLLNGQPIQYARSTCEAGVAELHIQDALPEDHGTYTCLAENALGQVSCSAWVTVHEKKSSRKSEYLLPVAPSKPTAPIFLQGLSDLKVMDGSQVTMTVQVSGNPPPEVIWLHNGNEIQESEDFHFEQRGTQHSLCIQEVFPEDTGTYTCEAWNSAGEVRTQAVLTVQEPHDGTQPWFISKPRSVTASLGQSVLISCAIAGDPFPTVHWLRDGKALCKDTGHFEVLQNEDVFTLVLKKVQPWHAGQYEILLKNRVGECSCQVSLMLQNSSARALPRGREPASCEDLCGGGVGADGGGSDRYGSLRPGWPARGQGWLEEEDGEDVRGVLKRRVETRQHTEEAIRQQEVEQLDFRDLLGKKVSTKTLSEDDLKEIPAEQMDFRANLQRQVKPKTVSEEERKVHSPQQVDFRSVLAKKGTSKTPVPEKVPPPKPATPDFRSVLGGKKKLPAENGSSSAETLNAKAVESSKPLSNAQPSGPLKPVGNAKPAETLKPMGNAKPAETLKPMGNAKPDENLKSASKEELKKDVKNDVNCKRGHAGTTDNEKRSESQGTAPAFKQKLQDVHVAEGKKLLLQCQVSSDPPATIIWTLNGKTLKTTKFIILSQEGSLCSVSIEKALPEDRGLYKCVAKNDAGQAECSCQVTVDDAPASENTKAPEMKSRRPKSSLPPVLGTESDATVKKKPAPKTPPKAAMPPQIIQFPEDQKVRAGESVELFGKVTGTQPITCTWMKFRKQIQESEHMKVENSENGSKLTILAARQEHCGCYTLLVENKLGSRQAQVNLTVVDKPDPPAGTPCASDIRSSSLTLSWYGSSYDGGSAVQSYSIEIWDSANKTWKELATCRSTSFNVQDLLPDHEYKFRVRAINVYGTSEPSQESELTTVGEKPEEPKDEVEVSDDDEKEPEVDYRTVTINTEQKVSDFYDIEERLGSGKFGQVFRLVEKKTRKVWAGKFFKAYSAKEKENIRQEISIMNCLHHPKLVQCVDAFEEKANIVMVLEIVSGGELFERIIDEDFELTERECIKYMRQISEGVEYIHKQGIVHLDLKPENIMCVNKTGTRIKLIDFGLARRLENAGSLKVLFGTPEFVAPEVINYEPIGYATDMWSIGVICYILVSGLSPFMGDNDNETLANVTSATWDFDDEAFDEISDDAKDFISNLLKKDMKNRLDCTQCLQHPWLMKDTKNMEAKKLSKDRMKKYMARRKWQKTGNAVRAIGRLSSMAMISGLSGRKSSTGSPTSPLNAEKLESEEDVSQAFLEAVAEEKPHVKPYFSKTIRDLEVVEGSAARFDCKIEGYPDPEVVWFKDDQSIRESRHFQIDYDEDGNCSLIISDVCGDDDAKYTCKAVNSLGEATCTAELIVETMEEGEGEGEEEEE

[18] = Cytotoxicity against human PBMC assessed as cell viability at 25 uM after 48 hrs relative control; format: cell-based; conditions: read-out: Activity; method in brief: as §1
[19] = system: Monocyte; assay: Inhibition of COX-2 gene expression in LPS/INF-gamma-stimulated human primary monocytes by RT-PCR analysis
[20] = system: Monocyte; assay: Inhibition of IL1-beta gene expression in LPS/INF-gamma-stimulated human primary monocytes by RT-PCR analysis
[21] = target: T1, ELAV-like protein 1; assay: Inhibition of recombinant full length HuR assessed as inhibition of protein-IL-2 A/U-rich element interaction-associated release of particle number at 2 uM by 2D-FIDA
[22] = target: T1, ELAV-like protein 1; assay: Inhibition of recombinant HuR RRM1/RRM2 domain assessed as protein dimerization with TMR-labeled A/U-rich element of TNFalpha by confocal fluctuation spectroscopy
[23] = system: PBMC; assay: Inhibition of HuR in anti-CD3 and anti-CD28-stimulated human PBMC assessed as reduction of cytoplasmic protein level at 25 uM after 48 hrs by confocal microscopy; format: functional, cell-based

SMILES: Cc1cc(O)c2c(O)cccc2c1-c1cc(=O)cc(O)o1 [DEHYDROMUTACTIN]
inhibition [1]: inactive | inhibition [2]: inactive | inhibition [3]: inactive | viability at 48 h, 50 µM [4]: 97% | inhibition [5]: inactive | inhibition [6]: inactive | inhibition [7]: Dose-dependent effect | inhibition [8]: inactive | inhibition [9]: inactive

SMILES: Cc1cc(O)cc2cc3c(c(O)c12)C(=O)CCC3O (stereo unspecified)
inhibition [7]: inactive

SMILES: Cc1cc(O)cc2oc(Cc3cc(O)cc(=O)o3)cc(=O)c12
inhibition [1]: inactive | inhibition [2]: inactive | inhibition [5]: inactive | inhibition [6]: inactive | inhibition [8]: inactive | inhibition [9]: inactive

IC50 [10]: 2400 nM | Kd [11]: 0.1 nM | Kd [12]: 420 nM | Kd [14]: 14 nM | Kd [16]: 230 nM | IC50 [17]: 10000 nM | IC50 [19]: 2100 nM | IC50 [20]: 3700 nM | inhibition [21]: Active | Kd [22]: 0.1 nM
SMILES: Cc1occ2c1C(=O)c1c(O)ccc(O)c1C2
inhibition [13]: Dose-dependent effect | inhibition [5]: Dose-dependent effect | inhibition [15]: Dose-dependent effect | viability at 48 h, 25 µM [18]: 94% | inhibition [23]: inactive
